Source: PubChem (The Scripps Research Institute Molecular Screening Center)
This is a sample that favours compounds with a hit; in the whole collection about 1.9% have one here.
M5 PAM – human M5 muscarinic receptor positive allosteric modulators, primary screen, CHO-K1 cells, Fluo-8 calcium fluorescence | Muscarinic acetylcholine receptor M5 (Homo sapiens), P08912 | CHO-K1 hM5, ACh EC20 PAM; 0% = ACh EC20, 100% = ACh EC100 | activation, % at 3 µM | 0.3% of 360,000 active | AID 624038, 2012;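 active = activation above the run cutoff, the mean activation of all test compounds plus 3 SD, cut at about 18% in these data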
Target sequence (P08912 whole entry, looked up): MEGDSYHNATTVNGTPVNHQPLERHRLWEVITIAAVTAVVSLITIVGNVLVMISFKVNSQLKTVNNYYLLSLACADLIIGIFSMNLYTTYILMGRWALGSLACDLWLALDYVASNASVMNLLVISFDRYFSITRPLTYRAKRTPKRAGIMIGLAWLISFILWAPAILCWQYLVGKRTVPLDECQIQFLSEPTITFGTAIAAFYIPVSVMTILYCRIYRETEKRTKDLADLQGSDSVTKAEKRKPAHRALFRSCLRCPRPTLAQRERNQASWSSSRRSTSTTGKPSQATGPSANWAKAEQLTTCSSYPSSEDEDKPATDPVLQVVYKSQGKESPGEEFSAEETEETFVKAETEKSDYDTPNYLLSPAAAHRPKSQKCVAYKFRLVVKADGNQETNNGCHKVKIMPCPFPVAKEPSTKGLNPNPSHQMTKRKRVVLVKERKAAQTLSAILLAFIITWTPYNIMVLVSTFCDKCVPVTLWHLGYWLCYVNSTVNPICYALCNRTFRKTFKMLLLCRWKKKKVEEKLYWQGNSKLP
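Assay system: CHO-K1 hM5 cells. Also added: acetylcholine at EC20 concentration, added after compound. Dosing: 3 µM, single dose. Times: compound preincubation 140 s before EC20 acetylcholine addition. Signal: Fluo-8 calcium fluorescence. Measure: % activation relative to EC20 and EC100 ACh responses. Repeats: singlicate, one well per test compound.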
CHRM5 agonist – human M5 muscarinic receptor agonists, primary screen, CHO-K1 cells, Fluo-8 calcium fluorescence | Muscarinic acetylcholine receptor M5 (Homo sapiens), P08912 | CHO-K1 hM5 cells; 0% DMSO wells, 100% maximal acetylcholine response | activation, % at 3 µM | 0.19% of 360,000 active | AID 624037, 2012;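 active = activation above the run's mean over test compounds plus 3 SD, cut at about 23% in these data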;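 note: signal is peak over basal fluorescence ratio across the kinetic read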
M4 antag – human M4 muscarinic receptor antagonists, primary screen, CHO cells, Fluo-8 calcium fluorescence; 0.73% of 360,000 active; CHO-hM4 cells, ACh EC80; inhibition, % at 3 µM; Muscarinic acetylcholine receptor M4 (Homo sapiens), P08173; AID 624125, 2012;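 active = inhibition above its plate's cutoff, the mean inhibition of sample wells plus 3 SD, cut at about 27% in these data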;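 note: 0% = acetylcholine EC80 with DMSO and 100% = DMSO without agonist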
M4 ag – human M4 muscarinic receptor agonists, primary screen, CHO-K1 cells, Fluo-8 calcium fluorescence | Muscarinic acetylcholine receptor M4 (Homo sapiens), P08173 | CHO-K1 hM4/Gqi5; vehicle 0%, full acetylcholine response 100% | activation, % at 3 µM | 0.14% of 360,000 active;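 active = activation above the run mean over all test wells plus 3 SD, cut at about 32% in these data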;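 note: peak over basal fluorescence ratio per well then scaled between controls; 0% = DMSO wells and 100% = acetylcholine at EC100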
M4 PAM – human M4 muscarinic receptor positive allosteric modulators, primary screen, CHO-K1 cells, Fluo-8 calcium fluorescence; activation, % at 3 µM; Muscarinic acetylcholine receptor M4 (Homo sapiens), P08173; AID 624126, 2012; CHO-K1 hM4/Gqi5, ACh EC20; 0% = ACh EC20, 100% = maximal ACh; 0.4% of 360,000 active;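 active = activation above its plate's cutoff, the mean activation of sample wells plus 3 SD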
M5 antag – human M5 muscarinic receptor antagonists, primary screen, CHO cells, Fluo-8 calcium fluorescence | Muscarinic acetylcholine receptor M5 (Homo sapiens), P08912 | inhibition, % at 3 µM | CHO-hM5 cells, ACh EC80 | 0.59% of 360,000 active;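 active = inhibition above a per-plate cutoff, the mean of that plate's test compounds plus 3 SD, cut at about 27% in these data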;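 note: 0% = acetylcholine EC80 with DMSO and 100% = DMSO without agonist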
Active calls of the source: *; ! = not active in a repeat.

SMILES	M5 PAM	CHRM5 agonist	M4 antag	M4 ag	M4 PAM	M5 antag
CC(=C/c1ccccc1)/C=N/NC(=O)c1cccs1	-4.5	-4.8	-3.3	-0.9	-0.8	3.3
Cc1cccc(NC(=O)CC2NC3CCCCC3NC2=O)c1 (stereo unspecified)	24.1*	-8.0	8.5	0.1	0.8	-5.4
Cc1ccc(CN2C3CCCC2CC(NC(=O)c2ccc(F)cc2)C3)cc1 (stereo unspecified)	-2.1	-19.6	13.3	0.6	-10.4	-11.0
CN(C)CC/C=C1\c2cc(F)ccc2CSc2ccccc21	-18.2	-2.3	97.3*	10.9	-17.1	98.3*
CCNC(=O)c1ccccc1-c1nc(-c2ccccc2)no1	-6.5	0.9	3.2	3.7	-6.2	19.4
Nc1ccc2c3c(cccc13)C(=O)N(c1ccccc1)C2=O	-20.0	44.7*	30.6*	70.5*	-27.8	23.4
COc1cc(OC)nc(NC(=O)CSc2nnc(-c3ccccc3)n2C2CCCCC2)n1	25.4*	-0.5	-6.2	1.8	7.2	14.9
N/C(=N\OC(=O)CCCc1ccccc1)c1ccccc1Cl	-0.5	-3.5	-2.0	-0.3	-5.5	-5.0
CCN(CC)c1ccc(/C=N/Nc2nn[nH]n2)cc1	19.5*	2.3	-4.5	0.4	0.3	-11.4
CC(C)CN(C(=O)C(C)N1C(=O)c2ccccc2C1=O)c1c(N)n(Cc2ccccc2)c(=O)[nH]c1=O (stereo unspecified)	1.8	2.2	-8.0	0.5	3.7	4.2
O=C(NCCCN1CCOCC1)NC1CCCCC1	2.0	-2.6	-11.9	0.3	15.7	-9.7
CCOC(=O)C1CCN(c2cc3c(cc2NC(=O)c2ccccc2OCC)n(C)c(=O)n3C)CC1	-13.1	-4.0	11.3	12.0	-2.8	33.9*
Cc1sc(NC(=S)NC(=O)CCc2ccccc2)c(C(N)=O)c1C	0.7	-0.1	0.4	1.9	1.6	2.1
Cc1cccc(C)c1NC(=O)CSc1nc(C2CC2)nc2ccccc12	3.5	-1.2	0.7	0.6	3.9	-3.4
CNCCCC12CCC(c3ccccc31)c1ccccc12	-17.9	1.8	28.5*!	8.8	-18.2	32.5*!
COc1ccc([C@H]2CC(=O)C=C(c3ccc(Cl)c(C(F)(F)F)c3)C2)cc1OC	0.5	-2.5	-12.8	-0.1	12.9	6.8
CNc1ccc(Br)cc(C(=O)/C=C/c2ccc(OC)cc2OC)c1=O	-4.7	1.3	-12.9	-0.1	2.6	-6.5
C=CCn1c(=N)n(CC(O)c2ccco2)c2ccccc21 (stereo unspecified)	29.0*	-1.7	13.8	1.2	16.8*	8.1
COc1ccc(S(=O)(=O)N2CCC(O)(c3ccc(Cl)cc3)CC2)cc1	-13.5	-5.7	8.7	5.0	-6.7	1.9
CC(C)(C)C(=O)NC(=S)NNC(=O)c1ccc(-c2ccccc2)cc1	-39.0	101.0*	98.5*	140.9*	-54.2	96.6*
COC(=O)c1sc(NC(=O)CSc2nnnn2C)nc1C	9.2	-1.1	3.0	2.5	-3.8	-15.5
CCc1cc(=O)oc2cc(C)cc(OCC(=O)NC(Cc3c[nH]c4ccc(O)cc34)C(=O)O)c12 (stereo unspecified)	3.5	3.2	-19.7	0.1	20.8*	-2.9
O=C(/C=C/c1cccc(O)c1)c1cccnc1	-1.3	3.0	11.2	2.5	-10.5	8.4
CCNc1nc(NC(C)C)nc(N(C)C#N)n1	5.0	1.9	5.1	-0.3	5.9	-0.2
c1ccc(CCNc2ncnc3scc(C4COc5ccccc5O4)c23)cc1 (stereo unspecified)	-9.7	-3.6	38.0*	-0.7	-18.8	15.4
Cn1ccnc1C1CCCCN1Cc1nc(Cc2cccc(C(F)(F)F)c2)no1 (stereo unspecified)	-15.5	-11.3	38.6*	2.8	-21.3	-4.7
